Source: PubChem BioAssay AID588789 (The Scripps Research Institute Molecular Screening Center, 2011)

Molecular target: Platelet-activating factor acetylhydrolase (Mus musculus) (UniProt Q60963)
Experiment: in vivo mouse pPAFAH activity blockade – gel-based competitive ABPP, fluorescence, in vivo study, late-stage follow-up (AID 588789)
Settings: mouse oral dosing, brain membrane gel ABPP, HT-01; 50 mg/kg oral dose, 4 h; hits give high values
Procedure, shortened: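 Assay system: mouse brain membrane proteome after oral dosing; buffer or medium: Dulbecco's PBS (DPBS); schedule: 4 h dosing-to-sacrifice, then 30 min probe labelling, 37 °C; technique: SDS-PAGE followed by in-gel fluorescence scan of pPAFAH band; evaluation: % inhibition from band density versus vehicle; benchmarks: vehicle mice high, gel background low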

Platelet-activating factor acetylhydrolase (Mus musculus), sequence (Q60963 whole entry, looked up): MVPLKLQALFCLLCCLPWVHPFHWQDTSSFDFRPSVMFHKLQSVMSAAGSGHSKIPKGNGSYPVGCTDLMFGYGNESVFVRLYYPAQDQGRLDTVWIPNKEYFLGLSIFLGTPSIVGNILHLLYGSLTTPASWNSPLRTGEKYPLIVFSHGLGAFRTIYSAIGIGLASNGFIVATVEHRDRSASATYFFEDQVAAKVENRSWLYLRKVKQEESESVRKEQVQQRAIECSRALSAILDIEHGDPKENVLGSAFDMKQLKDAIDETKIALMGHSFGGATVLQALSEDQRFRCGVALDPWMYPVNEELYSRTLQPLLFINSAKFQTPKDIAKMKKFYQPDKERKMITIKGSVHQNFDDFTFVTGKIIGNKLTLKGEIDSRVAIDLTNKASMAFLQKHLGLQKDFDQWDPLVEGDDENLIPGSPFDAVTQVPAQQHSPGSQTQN

Row | SMILES | inhibition [%]
1 | Cc1cc(N2CCN(C(=O)Oc3ccc(-c4ccccc4)cc3)CC2)c2ccccc2n1 | 63
2 | Cc1cc(N2CCN(C(=O)Oc3ccc(-c4ccccc4)cn3)CC2)c2ccccc2n1 | 86
